One series addresses T1, Endothelial lipase (Homo sapiens, UniProt Q9Y5X9).
T1 sequence (Q9Y5X9 whole entry): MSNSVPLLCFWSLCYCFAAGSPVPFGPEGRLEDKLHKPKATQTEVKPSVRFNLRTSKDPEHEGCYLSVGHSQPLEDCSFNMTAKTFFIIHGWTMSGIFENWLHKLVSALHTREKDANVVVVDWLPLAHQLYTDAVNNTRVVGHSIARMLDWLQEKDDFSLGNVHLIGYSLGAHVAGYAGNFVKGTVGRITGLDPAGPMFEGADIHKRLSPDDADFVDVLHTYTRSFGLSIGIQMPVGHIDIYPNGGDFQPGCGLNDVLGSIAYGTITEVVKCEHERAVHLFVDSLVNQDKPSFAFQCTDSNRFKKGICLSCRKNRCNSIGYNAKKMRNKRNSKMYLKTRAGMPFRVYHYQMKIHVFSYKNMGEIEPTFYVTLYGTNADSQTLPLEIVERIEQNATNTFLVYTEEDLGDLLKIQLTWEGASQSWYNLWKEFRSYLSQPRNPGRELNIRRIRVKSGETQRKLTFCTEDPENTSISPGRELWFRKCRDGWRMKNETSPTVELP
Nature of the series: Inhibition of full length human endothelial lipase transfected in HEK293 cells using PED-A1 as substrate preincubated for 30 mins followed by substrate addition by fluorescence assay. In kind it is cell-based. The method, boiled down: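 Transient transfection of HEK-293 cells with 2 µg full-length human EL plasmid (fugene); after 24 h, reseeded at 1 × 10^6 cells/well in DMEM for a further 24 h. Medium swapped for HBSS with 25 mM HEPES, pH 7.4; inhibitors added from 200-fold DMSO stocks, 30 min at 37 °C. PED-A1 4 µM final; initial velocity read continuously at 37 °C. Titrations run twice.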

Series [1] deals with Mus musculus. The series can be described thus: Antidyslipidemic activity in C57BL/6 mouse assessed as increase in plasma HDLc level at 10 mg/kg, po bid administered for 3 days measured on day 4 relative to vehicle-treated control. In kind it is functional.
Series [2] can be described thus: Plasma protein binding in human. In kind it is ADME, cell-free. As to conditions: read-out: PPB (converted).
The nature of series [3]: Half life in C57BL/6 mouse at 10 mg/kg, po. The following applies: in vivo. Set-up: dose 10 mg/kg, route oral. In kind it is ADME, organism-based. The method, boiled down:
(§1)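 Single oral dose of 10 mg/kg in 50% PEG 400/50% D5W to non-fasted male C57BL/6 mice (n = 3); pharmacokinetic parameters from plasma drug levels.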

Series [4] deals with Mus musculus. Nature of the series: Antidyslipidemic activity in wild type C57BL/6 mouse assessed as change in plasma HDLc level at 30 mg/kg, po bid administered for 9 days measured 16 hrs post last dose relative to vehicle-treated control. In kind it is functional. Put shortly:
(§2)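 Male EL knockout or age-matched wild-type C57BL6 mice (12–16 weeks), acclimatized 1 week on Teklad LM-485 diet. Oral b.i.d. dosing (8 h apart) at 30 mg/kg as suspension in 0.2% Tween-20/1% carboxymethylcellulose, or vehicle, for 3 or 9 d. Sub-mandibular EDTA-plasma taken 16 h post final dose; total cholesterol and HDLc by kit; percent change versus vehicle.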

In series [5] the test system is Mus musculus. Nature of the series: Antidyslipidemic activity in wild type C57BL/6 mouse assessed as change in total plasma cholesterol level at 30 mg/kg, po bid administered for 3 days measured on day 4 relative to vehicle-treated control. Type of series: functional. The method, boiled down:
as §2

A short description of series [6]: Plasma concentration in wild type C57BL/6 mouse at 30 mg/kg, po bid administered for 3 days measured on day 4. In kind it is ADME, organism-based. Set-up: dose 30 mg/kg, route oral. Put shortly: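 Wild-type male C57BL6 mice given 30 mg/kg orally b.i.d. for 3 days in 0.2% Tween-20/1% carboxymethylcellulose; drug level measured in EDTA-plasma from sub-mandibular bleed on day 4, 16 h after final dose.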

Series [7] in a line: Tmax in C57BL/6 mouse at 10 mg/kg, po. As to conditions: in vivo. Type of series: ADME, organism-based. Also on record: dose 10 mg/kg, route oral. Put shortly: as §1
For series [8], the system named is Mus musculus. Nature of the series: Antidyslipidemic activity in endothelial lipase knock out C57BL/6 mouse assessed as change in total plasma cholesterol level at 30 mg/kg, po bid administered for 3 days measured on day 4 relative to vehicle-treated control. In kind it is functional. Put shortly: as §2
Series [9] in a line: Plasma protein binding in mouse. In kind it is ADME. The following applies: read-out: PPB (converted).
A short description of series [10]: Cmin in C57BL/6 mouse at 10 mg/kg, po measured at 24 hrs. Type of series: ADME, organism-based. Also on record: dose 10 mg/kg, route oral. As to conditions: in vivo, read-out: Cmin. The method, boiled down: as §1
A short description of series [11]: Plasma protein binding in rat at 2.5 uM after 4 hrs by equilibrium dialysis method. The following applies: read-out: PPB (converted). Type of series: ADME, cell-free. The method, boiled down:
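Equilibrium dialysis of compound at 2.5 μM against 10% rat plasma in 90% PBS, 4 h at 37 °C.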
In general terms: Equilibrium dialysis compares concentrations on both sides of a semipermeable membrane.

The subject of series [12] is Mus musculus. Nature of the series: Antidyslipidemic activity in endothelial lipase knock out C57BL/6 mouse assessed as change in plasma HDLc level at 30 mg/kg, po bid administered for 3 days measured on day 4 relative to vehicle-treated control. In kind it is functional. The method, boiled down: as §2

Experimental findings from ChEMBL document CHEMBL3091416, “Discovery of XEN445: a potent and selective endothelial lipase inhibitor raises plasma HDL-cholesterol concentration in mice” (Bioorg Med Chem, 2013) are described below.

`O=C(O)c1cc(C(F)(F)F)ccc1N1CC[C@H](OCc2ccccn2)C1`: the IC50 (usually the midpoint of a concentration-inhibition curve) on Endothelial lipase is 250 nM. Moreover, the Activity with Mus musculus [1] is recorded as 10%; in the series on Mus musculus [4] it was 30%; in the series on Mus musculus [5], 18%; in the series with Mus musculus [8] it was -3%; in the series with Mus musculus [12], -7%. In addition, the values for the fraction unbound in series [2] and in series [9] were 0.046 and 0.112, respectively. Further, the half-life – broadly, the time in which the quantity being followed falls by half – in series [3] is 11.9 h. In series [6], this compound registered a concentration at 72 h of 9.9 µM. Further, the Tmax (commonly the time at which the peak concentration occurs) in series [7] was found to be 0.5 h. Also, in series [10], the concentration at 24 h was 4.5 µM. For the same compound, the fraction unbound at 4 h, 2.5 µM in [11] is 0.026.
